Measurements reported in ChEMBL document CHEMBL1158940, “Antihyperlipidemic effect of flavonoids from Prunus davidiana” (1991).

Legend:
Assay type in all cases: functional
Design in all cases: scale not given: the % may be the effect or the level left
Conditions in all cases: route intraperitoneal
[1] = test system: Rattus norvegicus; assay: Antihyperlipidemic effect in high fat diet-induced rat assessed as decrease in serum triglyceride level at 10 mg/kg, ip relative to control
In short: (§1)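 Male JCL:Wistar rats (150 g) on commercial chow 1 week, then high-fat diet (10 g soybean oil per 100 g, casein, α-cornstarch) 6 days, pair-matched for blood triglyceride and body weight. Compound suspended in 5% EtOH/saline, ip once daily for 3 days; controls get vehicle. Sacrificed 4 h after last dose (2–3 PM); serum separated at 1000 g, 4°. Six rats per group; percent of control; Student's t-test.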

[2] = test system: Rattus norvegicus; assay: Antihyperlipidemic effect in high fat diet-induced rat assessed as decrease in serum total cholesterol level at 10 mg/kg, ip relative to control; in short: as §1
[3] = test system: Rattus norvegicus; assay: Antihyperlipidemic effect in high fat diet-induced rat assessed as decrease in serum triglyceride level at 20 mg/kg, ip relative to control; in short: as §1
[4] = test system: Rattus norvegicus; assay: Antihyperlipidemic effect in high fat diet-induced rat assessed as decrease in serum total cholesterol level at 20 mg/kg, ip relative to control; in short: as §1

Structure (SMILES) | Activity [1] | Activity [2] | Activity [3] | Activity [4]
COc1ccc([C@@H]2CC(=O)c3c(O[C@@H]4O[C@H](CO)[C@@H](O)[C@H](O)[C@H]4O)cc(O)cc3O2)cc1O | 100% | 88% | 90% | 101%
Oc1cc(O)c2c(c1)O[C@H](c1ccc(O)c(O)c1)[C@@H](O)C2 [CIANIDANOL] | 75% | 95% | 73% | 99%
O=C1C[C@@H](c2ccc(O)cc2)Oc2cc(O[C@@H]3O[C@H](CO)[C@@H](O)[C@H](O)[C@H]3O)cc(O)c21 [PRUNIN] | 90% | 102% | 107% | 91%
